# High-throughput results (PubChem)
# Hits are enriched below; roughly 5.1% of the tested compounds scored in any of these assays.
# STAT3 inh-1: IL-6 driven STAT3 reporter inhibitors, primary screen, U3A cells, luciferase, luminescence, MLSCN library; IL-6 STAT3-luciferase reporter; host cell line lacks STAT1; inhibition, % at 5.5 µM; 190,000 tested, 0.89% active; AID 862, 2007;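 active means inhibition above the mean inhibition across all screened compounds plus 3 SD, cut at about 44% in these data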;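 further: 0% = DMSO only wells and 100% = 100 µM nifuroxazide control wells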
# STAT3 activator: IL-6 driven STAT3 reporter potentiators, primary screen, U3A cells, luciferase, luminescence, MLSCN library. IL-6 STAT3-luciferase reporter; 100% = signal with IL-6 EC80 alone. activation (% of control), % at 5.6 µM. 190,000 tested, 0.91% active. AID 871, 2007;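 active means activation above the screen-wide mean of compound activation plus 3 SD, cut at about 130% in these data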;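 further: 0% = background luminescence of wells with medium and substrate only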
#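 Assay system – human STAT1-deficient U3A cells with stable STAT3-luciferase reporter · Also added – IL-6 (33 ng/mL) · Schedule – compound 1 h, then IL-6 6 h at 37 °C · Technique – reporter luminescence signal · Evaluation – % activation versus median of IL-6-stimulated wells · Benchmarks – IL-6-only wells as 100% reference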
# STAT1 inh: STAT1 signaling inhibitors, primary screen, cell-based, HTS, luciferase reporter; NIH 3T3 STAT1-luciferase reporter, IFN-gamma, luminescence; inhibition, % at 5.5 µM; 200,000 tested, 0.35% active; AID 920, 2007;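 active means inhibition above a set limit, the mean inhibition across all tested compounds plus 3 SD, cut at about 34% in these data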;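 further: 0% = IFN-gamma with DMSO and 100% = IFN-gamma with 300 µM nifuroxazide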
# APP 5'UTR act: activators of APP 5'UTR luciferase reporter, primary screen, SH-SY5Y cells; SH-SY5Y APP 5'UTR luciferase reporter, luminescence; zero percent = DMSO vehicle wells; activation, % at 2 µM; 190,000 tested, 1% active; AID 1276, 2008;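 active means activation above a set limit, based on mean plus 3 SD of controls, cut at about 140% in these data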
# STAT1 act: STAT1 signaling activators, primary screen, cell-based, HTS, luciferase reporter; 200,000 tested, 2.6% active; NIH 3T3 STAT1-luciferase reporter, IFN-gamma, luminescence; 100% = IFN-gamma alone, no compound; AID 932, 2007; activation (% of control), % at 5.5 µM;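 active means activation above the screen-wide mean activation plus 3 SD, cut at about 130% in these data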;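 further: raw ratio to IFN-gamma control signal so 100% means no change and 0% no light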
# NF-kB neuron act: activators of NF-kB expression in neurons, primary screen, cell-based, HTS. fold change at 12.5 µM. 190,000 tested, 1.6% active. human neuronal cells, NF-kB reporter expression; stronger effect = higher value; in the data active means fold change above about 3.3
# STAT3 inh-2: STAT3 reporter inhibitors, retest of hits, confirmation, U3A cells, luciferase, luminescence | shares compounds with STAT3 inh-1 | IL-6 STAT3 luciferase reporter; cell line lacks STAT1 | inhibition, % at 5.7 µM | 1,200 tested, 45% active;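 active means inhibition above the hit cutoff computed for the primary STAT3 screen, cut at about 44% in these data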;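 further: 0% = IL-6 plus DMSO and 100% = IL-6 plus nifuroxazide control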
# NFkB inh STAT3ct: NF-kB reporter inhibitors in human cells, confirmation, counter-screen for STAT3 inhibitor project, cell-based, HEK293T, luciferase, TNF-alpha stimulus. shares compounds with STAT3 inh-1. TNF-alpha induced. inhibition, % at 5.7 µM. 1,200 tested, 36% active. AID 1308, 2008;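 active means inhibition above the mean of solvent-only control wells plus 3 SD, cutoff set per campaign, cut at about 13% in these data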;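 further: 0% = TNF-alpha with DMSO and 100% = TNF-alpha with MG high control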
# STAT1 inh 2: STAT1 reporter inhibitors, IFN-gamma induced, confirmation, counter-screen for STAT3 inhibitor project, cell-based, NIH 3T3, luciferase luminescence | shares compounds with STAT3 inh-1 | NIH 3T3 STAT1-luciferase reporter | inhibition, % at 5.7 µM | 1,200 tested, 27% active | AID 1317, 2008;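 active means inhibition above the mean plus 3 SD of solvent-only control wells, limit set per screening run, cut at about 16% in these data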;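 further: 0% = DMSO with IFN-gamma and 100% = nifuroxazide control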
# * hit, by the source's call; x = no result given.
SMILES,STAT3 inh-1,STAT3 activator,STAT1 inh,APP 5'UTR act,STAT1 act,NF-kB neuron act,STAT3 inh-2,NFkB inh STAT3ct,STAT1 inh 2
O=S1(=O)N=C(Nc2ccc(O)cc2)c2ccccc21,4,99,2,27,96,1.1,x,x,x
CC(C)c1ccc(NC(=O)c2csnn2)cc1,45*,64,-50,87,146*,7.6*,8,-21,-79
O=C1c2ccccc2-c2nnc(-c3ccccc3)cc21,52*,59,32,24,71,3.3*,55*,33*,16*
COc1ccc(C(=O)Nc2cccc(C)c2)cc1,44*,63,-41,142*,138*,6*,2,-37,-74
CCCn1c(SCC(=O)NCCc2ccccc2)nnc1-c1ccco1,16,89,1,-5,99,1.1,x,x,x
Cc1ncc([N+](=O)[O-])n1CC(=O)N/N=C/c1ccc(F)cc1,8,103,-1,2,99,1.1,x,x,x
COc1ccc(-n2c(SCc3cn4c(C)cccc4n3)nc3ccccc3c2=O)cc1OC,2,104,23,-16,78,1.1,x,x,x
CCCCCCCCCCCCCCCC[n+]1cccc2ccccc21,42,65,23,-23,79,0.96,x,x,x
NC(=O)/C(=C\c1cccnc1)NC(=O)c1ccccc1,8,104,-5,15,104,1.1,x,x,x
Cc1ccc(-c2nc3ccccc3n2C)o1,26,83,-32,46,130*,3.6*,x,x,x
CCOC(=O)N1CCN(CCC(=O)Nc2cc([N+](=O)[O-])ccc2OC)CC1,11,98,-4,17,104,1.1,x,x,x
COCCn1c(C)cc(C(=O)COC(=O)c2ccc[nH]c2=O)c1C,48*,59,28,-1,75,0.29,2,-4,-14
COc1ccc(CCNc2cc(N3CCN(C(=O)c4ccccc4F)CC3)ccc2[N+](=O)[O-])cc1OC,69*,45,8,-4,93,0.8,84*,37*,19*
C=CC[n+]1c(/C=C2\C=Cc3cc(C)ccc3N2CC)ccc2ccccc21,88*,24,20,-20,81,1.1,88*,50*,26*
O=C(/C=C/c1ccc(Cl)cc1)Nc1nccs1,44*,67,-10,184*,109,8.5*,2,-26,-164
Cc1ccc(-c2csc(NC(=O)C3CCN(S(=O)(=O)c4cccs4)CC3)n2)cc1,79*,36,13,-19,90,1.2,84*,33*,17*
C/C(=N/NC(=O)c1cc(C2CC2)[nH]n1)c1cccs1,76*,36,26,120,76,3.1,52*,19*,-8
O=C(N/N=C/c1ccc([N+](=O)[O-])o1)C1CC1,7,95,0,-3,101,0.84,x,x,x
COc1ccc2cc(-c3cc(C(=O)OCC(=O)Nc4c(C)n(C)n(-c5ccccc5)c4=O)c4ccccc4n3)ccc2c1,47*,61,-10,81,112,3.4*,56*,10,-15
Cc1ccc2c(C)nc(SC(C(=O)c3ccccc3)c3ccccc3)nc2c1 (stereo unspecified),-7,106,7,1,94,1,x,x,x
O=C1CCc2ccc(NC(=O)C3CC3)cc2N1,-15,114,-3,-6,101,1.1,x,x,x
